Screening data as filed in PubChem BioAssay.
Shown are actives, neighbours in structure and some others; about 2.3% of the full set was active somewhere.
TRPC4 act: activators of mouse TRPC4 channel | hit rate 0.49% among 310,000 | B-score at 10 µM | AID 2237 | HEK293 TRPC4beta/mu-opioid, Fluo4 calcium fluorescence; hits give high values;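 active = B-score above 5 SD of library B-scores, and initial fluorescence ratio not above library mean plus 5 SD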;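 also: positive B-score marks a calcium rise read as TRPC4 activation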
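Test system: HEK293 cells stably co-expressing mouse TRPC4beta and mu-opioid receptor | Schedule: Fluo4 dye loading 45 min at room temperature, 110 s recording | Measured by: Kinetic Fluo4 calcium fluorescence, 5 s baseline at 1 Hz | Evaluation: B score of integrated ratio | Controls: Buffer (low) and maximal DAMGO (high)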
TRPC6 inh: blocks the mouse TRPC6 cation channel | Q61143 | HEK293-TRPC6, membrane potential dye, ACh-evoked depolarization; hits give low values | hit rate 1.1% among 310,000 | B-score at 10 µM;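 active = B-score under library mean minus 3 SD, initial fluorescence not abnormally high, positive integrated signal ratio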;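 also: B-score derived from integrated fluorescence ratio over the kinetic read; more negative B-score means stronger inhibition of depolarization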
Target sequence (Q61143 whole entry, looked up): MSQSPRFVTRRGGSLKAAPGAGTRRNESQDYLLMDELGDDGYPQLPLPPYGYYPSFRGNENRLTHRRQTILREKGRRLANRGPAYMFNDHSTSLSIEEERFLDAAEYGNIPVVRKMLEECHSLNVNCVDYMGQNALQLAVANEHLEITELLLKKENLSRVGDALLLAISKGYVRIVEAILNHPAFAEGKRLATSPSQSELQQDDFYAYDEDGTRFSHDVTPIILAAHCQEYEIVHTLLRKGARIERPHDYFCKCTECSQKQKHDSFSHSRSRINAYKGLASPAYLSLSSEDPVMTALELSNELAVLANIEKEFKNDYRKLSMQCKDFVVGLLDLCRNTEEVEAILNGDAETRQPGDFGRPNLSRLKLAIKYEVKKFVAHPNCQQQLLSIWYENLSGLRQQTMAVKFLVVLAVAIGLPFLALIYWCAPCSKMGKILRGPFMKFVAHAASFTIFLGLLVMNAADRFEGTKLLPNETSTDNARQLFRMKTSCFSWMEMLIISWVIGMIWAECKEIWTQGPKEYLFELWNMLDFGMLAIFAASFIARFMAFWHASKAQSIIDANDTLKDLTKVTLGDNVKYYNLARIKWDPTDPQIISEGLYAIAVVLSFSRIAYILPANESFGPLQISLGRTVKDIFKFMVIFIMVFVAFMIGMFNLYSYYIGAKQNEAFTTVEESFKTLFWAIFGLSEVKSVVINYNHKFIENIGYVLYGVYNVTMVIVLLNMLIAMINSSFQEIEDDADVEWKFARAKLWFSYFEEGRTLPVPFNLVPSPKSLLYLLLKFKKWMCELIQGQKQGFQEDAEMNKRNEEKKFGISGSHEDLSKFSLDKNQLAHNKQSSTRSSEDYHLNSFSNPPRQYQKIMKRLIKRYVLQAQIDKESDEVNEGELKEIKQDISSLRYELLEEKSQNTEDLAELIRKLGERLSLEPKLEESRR
TRPC4 PAM: allosteric potentiators of mouse TRPC4 channel; HEK293 TRPC4beta/mu-opioid, DAMGO EC20, Fluo-4 Ca2+ flux; hits give high values; Q9QUQ5; hit rate 0.42% among 310,000; B-score at 10 µM;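 active = B-score of calcium response area above 5 SD of library B-scores, with initial fluorescence ratio within 5 SD of library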;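 also: B-score of integrated fluorescence ratio over time as area under calcium response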
TRPC4 inh: blocks the mouse TRPC4 cation channel. HEK293 TRPC4beta/mu-opioid, DAMGO-evoked Fluo4 calcium flux; hits give low values. Q9QUQ5. hit rate 0.39% among 300,000. AID 2247. B-score at 10 µM;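 active = B-score over 3 SD under the library average, no early fluorescence shift, positive overall ratio signal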
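material = TRPC4beta/mu-opioid receptor HEK293 cell line | probe or stimulus = sequential submaximal and maximal DAMGO stimulation | compound dosing = one concentration per compound | measured by = Fluo4 Ca2+ flux fluorescence | evaluation = integrated fluorescence ratio relative to baseline, converted to per-well B score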
TRPC6 act: activators of mouse TRPC6 channel | hit rate 0.13% among 310,000 | HEK293-TRPC6 membrane potential dye fluorescence; hits give high values | AID 2550 | B-score at 10 µM;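 active = B-score of the integrated fluorescence ratio above library mean plus 3 SD, and starting fluorescence ratio within library mean plus 5 SD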;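 also: higher score means more depolarization so channel activation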
Starred values were filed as active, the others as inactive; i = inactive.

SMILES	TRPC4 act	TRPC6 inh	TRPC4 PAM	TRPC4 inh	TRPC6 act
COc1ccc(OC)c(NC(=O)CSc2nnc(-c3cnccn3)n2C)c1	i	i	i	i	i
COc1cc(OC)c(OC)cc1CCC(C)NCCC(c1ccccc1)c1ccccc1 (stereo not given)	87*	i	i	i	i
Cc1cccc(OCCNC(=O)CCc2ccccc2)c1	i	i	i	i	i
Cc1c(NC(=O)C2(c3ccccc3)CCOCC2)c(=O)n(-c2ccccc2)n1C	i	i	i	i	i
COc1ccc(CCN(C)C(=O)c2cc(S(=O)(=O)N3CCCCCC3)ccc2OC)cc1OC	i	i	i	i	i
Cc1ccc(S(=O)(=O)N(C)c2ccccc2C(=O)Nc2c(F)cccc2F)cc1	i	i	i	i	i
CNc1ccccc(-c2ccc3ccccc3n2)c1=O	i	i	i	i	i
CCOC(=O)/C(C#N)=C/c1c(N2CCN(c3ccc(OC)cc3)CC2)nc2c(C)cccn2c1=O	i	i	11*	i	i
CCCCN(C(=O)c1cccc2c(=O)c(C)c(-c3ccccc3)oc12)c1ccccc1	i	i	32*	i	i
Cc1occc1C(=O)NC1CCCN(Cc2ccc(Cl)cc2)C1 (stereo not given)	62*	i	i	i	i
CCC(=O)N/C(N)=N/c1nc(C)c2cc(OC)ccc2n1	i	i	i	-7*	i
CN(C)c1ccc(-c2sc(Nc3ccccc3)n[n+]2-c2ccc(F)cc2)cc1	222*	i	i	i	i
CC[C@@H](C)[C@H](CNC)NC[C@@H](Cc1cccc2ccccc12)NCCc1cccc(C(F)(F)F)c1	97*	i	i	i	i
CCSC1=N/C(=C/c2ccsc2)C(=O)N1c1ccccc1	i	i	i	i	i
CCc1ccc2[nH]c(=O)c(CN(Cc3nnnn3C3CCCC3)C3CCCCC3)cc2c1	i	i	10*	i	i
O=c1c2ccc(Cl)cc2nc(-c2ccc([N+](=O)[O-])cc2)n1O	63*	i	i	i	i
CCC(C)(C)n1nnnc1CN(Cc1cccs1)Cc1cc2cc(OC)ccc2[nH]c1=O	i	i	11*	i	i
C=CCNCCCCOc1c(Cl)cc(C)cc1Br	57*	i	i	i	i
Cc1ccc(NC(=O)/C=C/C(=O)O)c(NC(=O)c2ccccc2)c1	i	i	i	i	i
COc1ccccc1CCNC(C)CCc1ccc(O)cc1 (stereo not given)	i	i	i	i	i
O=C(CSc1nc2[nH]ncc2c(=O)n1-c1ccccc1Br)NCc1ccccc1Cl	i	i	i	-6*	i
CC(C)c1ccc(NC2=CC(=O)CC(C)(C)C2)cc1	i	i	i	i	i
COc1ccc(C)cc1Nc1n[n+](-c2ccccc2)c(-c2c(Cl)cccc2Cl)s1	67*	-5.36*	i	i	i
CCCc1cc(C(=O)Cc2ccc(C(=O)OCC)o2)c(O)cc1O	i	-5.46*	i	i	i
CC(C)c1[nH]nc2c1C(C1C=CCCC1)C(C#N)=C(N)O2 (stereo not given)	i	i	21*	i	i
SMILES	TRPC4 act	TRPC6 inh	TRPC4 PAM	TRPC4 inh	TRPC6 act
CCN(CCNC(=O)C1CCCN(c2ncnc3c2nc2n3CCCCC2)C1)Cc1ccccc1 (stereo not given)	i	i	19*	i	i
COc1ccc(CCN2CCCC(CN(C)Cc3cc(Cl)c(O)c(OC)c3)C2)cc1 (stereo not given)	i	i	i	i	i
CC1=NOC(=O)/C1=C/c1ccc(N(C)C)cc1	i	i	i	i	i
O=C(CN1C(=O)C2C3CCC(C3)C2C1=O)OCC(=O)c1ccccc1 (stereo not given)	i	i	i	i	i
Cc1ccc(C(=O)C2=C(O)C(=O)N(Cc3cccnc3)C2c2ccc(Cl)c(Cl)c2)o1 (stereo not given)	i	i	i	-6*	i
CN1C(=O)NC(c2cccc([N+](=O)[O-])c2)C2=C1CCCC2=O (stereo not given)	i	i	i	i	i
Cc1nnc(NC(=O)c2c(-c3ccccc3Cl)noc2C)s1	i	i	i	i	i
COc1cccc(N2C(=O)C3CCCN3C2c2cccs2)c1 (stereo not given)	43*	i	i	i	i
CCN(CC)CCCNC(=O)c1cc2nc(-c3ccccc3)cc(C(F)(F)F)n2n1	i	i	11*	i	i
Cc1oc(-c2ccccc2Cl)nc1CS(=O)CC(=O)NCCCN1CC(C)CC(C)C1 (stereo not given)	95*	i	i	i	i
CCOc1ccc(C(=O)c2cnc3ccccc3c2N2CCN(CC)CC2)cc1	i	i	i	-5*	i
COc1ccc(N2C(=O)CC(Sc3n[nH]c(-c4ccccc4)n3)C2=O)cc1 (stereo not given)	i	i	i	i	i
CN1CCN(CC(=O)Nc2c(C#N)cnn2-c2ccccc2)CC1	59*	i	i	i	i
O=C(CSc1ccccc1F)NCCCN1CCCC1=O	i	i	i	i	i
C/C(=N\Nc1nc2ccccc2[nH]1)c1ccc(Cl)s1	i	i	i	i	i
COc1ccc(S(=O)(=O)N2CCOC23CCN(S(=O)(=O)c2cc(C)ccc2OC)CC3)cc1	i	i	i	i	i
CCN(Cc1ccncc1)C(=S)Nc1ccccc1	i	i	i	i	i
NC1=NC2(CCN(Cc3ccccc3)CC2)n2c(nc3ccccc32)N1	87*	i	i	i	i
Cc1cccc(OCCCCc2c(C)n[nH]c2C)c1C	i	i	i	-8*	i
CCCC(O)(c1ccc(Cl)cc1)C(CN1CCOCC1)c1ccccc1 (stereo not given)	i	i	i	-5*	i
Cc1ccc2oc(C(=O)N3CCC(O)(c4ccccc4)CC3)c(C)c2c1	i	i	15*	i	i
CCn1c(CN2CCN(C(c3ccccc3)c3ccccc3)CC2)nc2c1c(=O)n(C)c(=O)n2C	i	i	17*	i	i
